Measurements: ChEMBL document CHEMBL1128301, “Cephalosporin derivatives of doxorubicin as prodrugs for activation by monoclonal antibody-beta-lactamase conjugates” (J Med Chem, 1995)

Experiments:
Assay type in all cases: functional, cell-based
H2981 cell line [1] = assay: Concentration resulting in 50% incorporation of [3H]thymidine compared to untreated control cells on H2981 human lung adenocarcinoma cells in the absence of Enterobacter cloacae P99 beta-lactamase (ECIbL); settings: H2981, 1 h
Outline: (§1)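 H2981 cells in IMDM/10% FBS were seeded at 4000 or 8000 per well and left 18 h at 37 °C. Drug, ±EClbL, was given in RPMI/10% FBS over a concentration range for 1 h at 37 °C, then washed off and cells kept 18 h. [³H]thymidine (1 μCi/well) was pulsed 6 h (8000 cells) or 18 h (4000 cells).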

H2981 cell line [2] = assay: Concentration resulting in 50% incorporation of [3H]thymidine compared to untreated control cells on H2981 human lung adenocarcinoma cells in the presence of doxorubicin; settings: H2981, 1 h; outline: as §1
H2981 cell line [3] = assay: Enterobacter cloacae P99 beta-lactamase (ECIbL) enzyme concentration required to achieve an IC50 value of compound on H2981 lung adenocarcinoma cells; settings: Homo sapiens
Outline: (§2)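 H2981 cells were plated at 4000 or 8000/well and allowed to adhere 18 h at 37 °C. Prodrug was held fixed at 1 μM while β-lactamase was titrated. After 1 h at 37 °C, cells were washed and incubated 18 h. A [³H]thymidine pulse (1 μCi/well) followed, 6 h or 18 h depending on seeding.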

H2981 cell line [4] = assay: Concentration resulting in 50% incorporation of [3H]thymidine compared to untreated control cells on H2981 human lung adenocarcinoma cells in the presence of 10 ug/mL Enterobacter cloacae P99 beta-lactamase (ECIbL); settings: H2981, 1 h; outline: as §1
H2981 cell line [5] = assay: Escherichia coli TEM-1 beta-lactamase (ECbL) enzyme concentration required to achieve an IC50 value of compound on H2981 lung adenocarcinoma cells; settings: Homo sapiens; outline: as §2
H2981 cell line [6] = assay: Bacillus cereus beta-lactamase (BCbL) enzyme concentration required to achieve an IC50 value of compound on H2981 lung adenocarcinoma cells; settings: Homo sapiens; outline: as §2
H2981 cell line [7] = assay: Cytotoxicity on H2981 Human lung adenocarcinoma cells.; outline: as §1

IC50 (H2981 cell line [1])	IC50 (H2981 cell line [2])	IC50 (H2981 cell line [3])	IC50 (H2981 cell line [4])	IC50 (H2981 cell line [5])	IC50 (H2981 cell line [6])	SMILES	IC50 (H2981 cell line [7])
2500 nM	460 nM	0.13 nM	450 nM	1.13 nM	1.58 nM	COc1cccc2c1C(=O)c1c(O)c3c(c(O)c1C2=O)C[C@@](O)(C(=O)CO)C[C@@H]3OC1CC(NC(=O)OCC2=C(C(=O)O)N3C(=O)[C@@H](NC(=O)CSC4OC(CO)C(O)C(O)C4O)[C@H]3SC2)C(O)C(C)O1 (some centres not stated)	
21900 nM	480 nM	0.039 nM	470 nM	6.5 nM	1.13 nM	COc1cccc2c1C(=O)c1c(O)c3c(c(O)c1C2=O)C[C@@](O)(C(=O)CO)C[C@@H]3OC1CC(NC(=O)OCC2=C(C(=O)O)N3C(=O)[C@@H](NC(=O)CCCC(=O)O)[C@H]3SC2)C(O)C(C)O1 (some centres not stated)	
7400 nM	550 nM	0.012 nM	750 nM	0.68 nM	0.25 nM	COc1cccc2c1C(=O)c1c(O)c3c(c(O)c1C2=O)C[C@@](O)(C(=O)CO)C[C@@H]3OC1CC(NC(=O)OCC2=C(C(=O)O)N3C(=O)[C@@H](NC(=O)Cc4ccccc4)[C@H]3SC2)C(O)C(C)O1 (some centres not stated)	
10300 nM	560 nM	0.024 nM	550 nM	0.25 nM	0.21 nM	COc1cccc2c1C(=O)c1c(O)c3c(c(O)c1C2=O)C[C@@](O)(C(=O)CO)C[C@@H]3OC1CC(NC(=O)OCC2=C(C(=O)O)N3C(=O)[C@@H](NC(=O)Cc4cccs4)[C@H]3SC2)C(O)C(C)O1 (some centres not stated)	
8200 nM	460 nM	9.86 nM	430 nM	185 nM	24.9 nM	COc1cccc2c1C(=O)c1c(O)c3c(c(O)c1C2=O)C[C@@](O)(C(=O)CO)C[C@@H]3OC1CC(NC(=O)OCC2=C(C(=O)O)N3C(=O)[C@@H](N)[C@H]3SC2)C(O)C(C)O1 (some centres not stated)	
14800 nM	560 nM	5.65 nM	470 nM	22.7 nM	0.39 nM	COc1cccc2c1C(=O)c1c(O)c3c(c(O)c1C2=O)C[C@@](O)(C(=O)CO)C[C@@H]3OC1CC(NC(=O)OCC2=C(C(=O)O)N3C(=O)[C@@H](NC(=O)C(c4ccccc4)S(=O)(=O)O)[C@H]3SC2)C(O)C(C)O1 (some centres not stated)	
						COc1cccc2c1C(=O)c1c(O)c3c(c(O)c1C2=O)C[C@@](O)(C(=O)CO)C[C@@H]3O[C@H]1C[C@H](N)[C@H](O)[C@H](C)O1 [DOXORUBICIN]	500 nM
